The source made the active and inactive calls. No cut-off for these calls is given here.
How the values were obtained:
Plasma [1] = assay: Drug metabolism in Sprague-Dawley rat plasma assessed as nicotinuric acid formation at 300 mg/kg, qd administered through oral gavage for 7 days measured 2 hrs post last dose by LC/MS/MS analysis; format: ADME, organism-based; details: in vivo
[2] = molecular target: T1, Fatty-acid amide hydrolase 1 (Rattus norvegicus, UniProt P97612); assay: Drug metabolism in rat liver lysate assessed as FAAH-mediated compound hydrolysis at 5 uM by LC-MS-MS analysis in the presence of PF3845; format: ADME, tissue-based
T1 sequence (P97612 whole entry): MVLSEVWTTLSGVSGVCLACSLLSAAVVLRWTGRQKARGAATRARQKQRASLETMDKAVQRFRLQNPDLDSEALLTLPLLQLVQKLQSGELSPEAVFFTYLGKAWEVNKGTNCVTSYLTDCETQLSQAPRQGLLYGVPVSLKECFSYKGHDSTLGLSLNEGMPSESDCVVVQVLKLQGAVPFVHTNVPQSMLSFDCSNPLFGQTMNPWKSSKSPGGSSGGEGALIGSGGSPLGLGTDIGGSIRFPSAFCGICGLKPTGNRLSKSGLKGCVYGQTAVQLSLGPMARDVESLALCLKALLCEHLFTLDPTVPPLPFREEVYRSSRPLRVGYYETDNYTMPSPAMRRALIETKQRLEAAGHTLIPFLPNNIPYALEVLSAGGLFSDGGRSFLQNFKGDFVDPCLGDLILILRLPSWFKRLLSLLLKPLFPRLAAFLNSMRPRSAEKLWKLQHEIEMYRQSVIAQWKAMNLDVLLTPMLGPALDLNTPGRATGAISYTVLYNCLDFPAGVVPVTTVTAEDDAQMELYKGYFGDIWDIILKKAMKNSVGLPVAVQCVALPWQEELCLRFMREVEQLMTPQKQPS
Outline: (§1)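 Rat liver lysate, 3 mg/mL final, in 50 mM HEPES / 1 mM EDTA buffer, pre-equilibrated 20 min at 37 °C; reaction started by adding compound in DMSO; incubated at 37 °C and loss of starting material monitored by LC/MS/MS; FAAH inhibitor PF-3845 added where indicated.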

Plasma [3] = assay: Metabolic stability in human plasma at 5 uM up to 2 hrs by LC-MS-MS analysis; format: ADME, cell-free
Outline: (§2)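 Plasma from each species diluted to 50% with 0.05 M PBS pH 7.4 and prewarmed to 37 °C; compound added at 5 µM final (from DMSO stock diluted in MeOH); triplicate incubations at 37 °C, sampled at 0, 30, 60, 120 min, quenched with acetonitrile containing internal standard, centrifuged, analysed by LC/MS/MS.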

Plasma [4] = assay: Metabolic stability in rat plasma at 5 uM up to 2 hrs by LC-MS-MS analysis; format: ADME, cell-free; outline: as §2
[5] = molecular target: T1, Fatty-acid amide hydrolase 1; assay: Drug metabolism in rat liver lysate assessed as FAAH-mediated compound hydrolysis at 5 uM by LC-MS-MS analysis; format: ADME, tissue-based; outline: as §1
Mus musculus = assay: Inhibition of VLDL cholesterol levels in po dosed ApoE*3-Leiden mouse plasma administered for 16 weeks; format: functional, organism-based
Outline: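 Transgenic ApoE*3-Leiden mice on high-cholesterol Western-type diet dosed over 16 weeks; plasma PCSK9, total cholesterol, triglycerides and lipoprotein profile (VLDL, LDL) assessed at study end.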

Rattus norvegicus = assay: Cmax in portal vein cannulated Sprague-Dawley rat assessed nicotinuric acid at 30 mg/kg, po measured up to 140 mins; format: ADME, organism-based; parameters: dose 30 mg/kg, route oral; details: in vivo
Outline: (§3)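 Sprague Dawley rats surgically fitted with indwelling jugular vein and portal vein cannulas; oral dosing, then serial blood draws from both portal and jugular veins at 10, 20, 40 min and 1, 2, 4, 6 hr post dose; plasma analysed for parent and metabolites by LC/MS/MS.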

Plasma [6] = assay: Metabolic stability in mouse plasma at 5 uM up to 2 hrs by LC-MS-MS analysis; format: ADME, cell-free; outline: as §2
[7] = AUClast in Sprague-Dawley rat at 100 mg/kg, po administered as single dose measured up to 6 hrs post dose by LC/MS/MS analysis; format: ADME, organism-based; parameters: dose 100 mg/kg, time < 6 hr, route oral; details: in vivo
Outline: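 Single oral dose to Sprague Dawley rats; plasma collected at 0.25, 0.5, 1, 2, 4 and 6 hr; analytes in plasma quantified by LC/MS/MS.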

[8] = Cmax in portal vein cannulated Sprague-Dawley rat at 30 mg/kg, po measured up to 140 mins; format: ADME, organism-based; parameters: dose 30 mg/kg, route oral; details: portal vein blood; outline: as §3
[9] = molecular target: T2, Fatty-acid amide hydrolase 1 (Homo sapiens, UniProt O00519); assay: Drug metabolism assessed as human recombinant N-terminal FLAG/C-terminal His-tagged FAAH1 (32 to 579 residues)-mediated compound hydrolysis by measuring release of EPA at 25 uM by LC/MS-MS analysis; format: ADME; details: TDE = time-dependent effect
T2 sequence (O00519 whole entry): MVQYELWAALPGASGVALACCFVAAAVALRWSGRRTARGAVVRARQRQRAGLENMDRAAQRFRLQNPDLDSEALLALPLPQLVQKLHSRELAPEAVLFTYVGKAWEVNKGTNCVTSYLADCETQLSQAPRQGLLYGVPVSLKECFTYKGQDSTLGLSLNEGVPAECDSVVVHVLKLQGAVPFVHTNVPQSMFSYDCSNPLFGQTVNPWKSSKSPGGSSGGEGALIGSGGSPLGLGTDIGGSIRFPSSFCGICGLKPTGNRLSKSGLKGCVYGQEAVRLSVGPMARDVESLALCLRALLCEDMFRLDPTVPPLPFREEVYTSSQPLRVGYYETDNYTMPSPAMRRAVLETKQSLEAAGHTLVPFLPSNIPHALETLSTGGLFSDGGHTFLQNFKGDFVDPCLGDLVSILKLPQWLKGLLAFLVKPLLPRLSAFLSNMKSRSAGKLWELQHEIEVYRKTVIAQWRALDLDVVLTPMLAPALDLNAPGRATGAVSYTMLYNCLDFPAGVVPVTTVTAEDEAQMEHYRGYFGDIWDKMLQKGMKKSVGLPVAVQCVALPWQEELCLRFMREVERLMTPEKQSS

Muscle tissue [10] = assay: Drug metabolism in Sprague-Dawley rat muscle assessed as salicyluric acid formation at 300 mg/kg, po administered for 14 days followed by 7 day washout cycle measured on day 21; format: ADME, organism-based; details: in vivo
Plasma [11] = assay: Drug metabolism in Sprague-Dawley rat plasma assessed as salicylic acid formation at 300 mg/kg, po administered for 7 days measured 4 hrs post dose on day 7; format: ADME, organism-based; details: in vivo
Outline: (§4)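 Male Sprague Dawley rats, groups of 4, dosed orally at 300 mg/kg once daily for 14 days. Animals killed on days 1, 3, 7 and 14, with plasma, brain, epididymal fat, liver and muscle taken 4 hr after dosing. Parent, salicylic acid and salicyluric acid were measured.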

[12] = Drug metabolism in Sprague-Dawley rat epididymal fat assessed as salicyluric acid formation at 300 mg/kg, po administered for 14 days followed by 7 day washout cycle measured on day 21; format: ADME, organism-based, Epididymal fat pad; details: in vivo
[13] = Drug uptake in Sprague-Dawley rat muscle at 300 mg/kg, po administered for 7 days measured 4 hrs post dose on day 7; format: ADME, organism-based, Muscle tissue; details: read-out: Drug uptake; outline: as §4
Muscle tissue [14] = assay: Drug metabolism in Sprague-Dawley rat muscle assessed as salicylic acid formation at 300 mg/kg, po administered for 14 days followed by 7 day washout cycle measured on day 21; format: ADME, organism-based; details: in vivo
[15] = Drug uptake in Sprague-Dawley rat liver at 300 mg/kg, po administered for 7 days measured 4 hrs post dose on day 7; format: ADME, organism-based; details: read-out: Drug uptake; outline: as §4

Drug metabolism (Muscle tissue [10]) | Drug metabolism (Plasma [11]) [ng/mL] | Drug metabolism [5] | Drug metabolism [12] | concentration at 4 h [13] [ng/g] | Drug metabolism (Muscle tissue [14]) | concentration at 4 h [15] [ng/g] | Compound | Drug metabolism (Plasma [1]) [ng/mL] | Drug metabolism [2] | Stability (Plasma [3]) | Stability (Plasma [4]) | Drug metabolism ([5]; TDE = time-dependent effect) | inhibition (Mus musculus) | Cmax (Rattus norvegicus) [ng/mL] | Stability (Plasma [6]) | AUC(0-t) at 6 h [7] [ng·h/mL] | Cmax [8] [ng/mL] | Drug metabolism [9]
– | – | – | – | – | – | – | CC/C=C\C/C=C\C/C=C\C/C=C\C/C=C\CCCC(=O)NCCNC(=O)c1cccnc1 | 3220 | metabolite_notdetected | Stable | Stable | tde | Active | 125 | Stable | 172 | 418 | tde
metabolite_notdetected | 154.2 | metabolite_detected | metabolite_notdetected | 425 | metabolite_notdetected | 331 | CC/C=C\C/C=C\C/C=C\C/C=C\C/C=C\C/C=C\CCC(=O)NCCNC(=O)c1ccccc1O [EDASALONEXENT] | – | metabolite_notdetected | – | – | – | – | – | – | – | – | –
